Assay outcomes (PubChem BioAssay)
aDG glyco act = activators of alpha-DG glycosylation, primary screen, uHTS, Pro5-aDG cells, AlphaScreen; alpha-DG glycosylation AlphaScreen (IIH6); 0% Pro5, 100% B10-LARGE cell signal; activation, % at 10 µM; 360,000 compounds, 0.22% hits;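 active = activation of at least 8% versus controls, or a plate z-score of at least 8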;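 also: Pro5 are CHO cells carrying HIG-tagged alpha-DG that lacks glycosylation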
MC4R ag barr = MC4R agonists recruiting beta-arrestin, primary screen, cell-based, luminescence, agonist arm of biased-ligand search | activation, % at 8.9 µM | 360,000 compounds, 0.98% hits | Melanocortin receptor 4 (Homo sapiens), P32245 | U2OS MC4R beta-arrestin complementation; percent of melanotan II response, DMSO zero | AID 540308, 2011;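 active = activation above a per-plate cutoff, the mean activation of sample wells on that plate plus 3 SD, cut at about 8% in these data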
Target sequence (P32245 whole entry, looked up): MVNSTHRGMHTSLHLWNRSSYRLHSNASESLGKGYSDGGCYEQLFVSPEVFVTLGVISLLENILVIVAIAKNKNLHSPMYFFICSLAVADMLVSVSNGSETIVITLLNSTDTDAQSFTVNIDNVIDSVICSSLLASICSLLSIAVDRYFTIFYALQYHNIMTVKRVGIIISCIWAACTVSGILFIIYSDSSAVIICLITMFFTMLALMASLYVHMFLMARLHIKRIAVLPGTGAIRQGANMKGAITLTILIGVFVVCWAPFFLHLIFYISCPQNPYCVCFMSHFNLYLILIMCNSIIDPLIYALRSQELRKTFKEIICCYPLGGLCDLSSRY
NTR1 ag = agonists of human NTR1, primary screen, imaging, U2OS cells, beta-arrestin-GFP, high content | 330,000 compounds, 0.17% hits | Neurotensin receptor type 1 (Homo sapiens), P30989 | activation, % at 20 µM | NTR1-U2OS beta-arrestin-GFP spot imaging, agonist mode | AID 493036, 2011;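 active = activation at or above 40% of the spot to cytoplasm intensity ratio, with at least 20 cells analyzed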
Target sequence (P30989 whole entry, looked up): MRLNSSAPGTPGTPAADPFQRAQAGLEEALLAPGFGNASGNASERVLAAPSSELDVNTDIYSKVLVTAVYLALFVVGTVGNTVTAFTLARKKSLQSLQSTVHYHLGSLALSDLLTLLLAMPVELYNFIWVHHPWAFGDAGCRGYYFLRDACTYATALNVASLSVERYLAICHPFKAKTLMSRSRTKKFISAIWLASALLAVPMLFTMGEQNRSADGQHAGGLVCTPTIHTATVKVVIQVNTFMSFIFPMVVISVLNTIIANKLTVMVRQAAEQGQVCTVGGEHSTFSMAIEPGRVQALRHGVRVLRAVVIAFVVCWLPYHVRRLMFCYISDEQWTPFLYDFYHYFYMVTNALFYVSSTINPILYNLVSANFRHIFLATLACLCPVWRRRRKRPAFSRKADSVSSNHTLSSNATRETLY
MC4R antagonist = MC4R antagonists of cAMP signaling, primary screen, cell-based, TR-FRET, antagonist arm of biased-ligand search | Melanocortin receptor 4 (Homo sapiens), P32245 | MC4R-expressing cells, MTII-stimulated cAMP, LANCE TR-FRET | inhibition, % at 6.5 µM | 360,000 compounds, 0.48% hits;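 active = inhibition above its plate's cutoff, the mean of tested wells on that plate plus 3 SD, cut at about 29% in these data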
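System – human MC4R-expressing U2OS cells · Also added – Melanotan II · Dosing – one concentration, 6.5 µM nominal · Timing – 30-min compound, 1-h challenge, 1-h detection, room temperature · Measured by – Eu-cAMP/anti-cAMP TR-FRET, emission 671 nm · Replicates – singlicate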
H9c2 TAG inh = inhibitors of triacylglycerol accumulation, primary screen, cell-based, uHTS, fluorescence, H9c2 | 230,000 compounds, 0.66% hits | inhibition, % at 12.5 µM | H9c2 cells, Nile Red lipid (TAG) fluorescence; cells loaded with 200 µM oleic acid;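 active = pattern-corrected inhibition of lipid staining of at least 50% with the nuclear-stain viability signal not falling by more than 50%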
TbMetRS inhib = T. brucei MetRS inhibitors, primary screen, biochemical, luminescence. AID 624268, 2012. purified T. brucei MetRS, ATP depletion, Kinase-Glo luminescence. inhibition, % at 11.9 µM. methionyl-tRNA synthetase (Trypanosoma brucei brucei). 360,000 compounds, 0.4% hits;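 active = inhibition above a per-plate cutoff of the control wells' mean inhibition plus 3 SD, cut at about 5.5% in these data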
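Test system: purified T. brucei MetRS enzyme. Also added: ATP, methionine and E. coli bulk tRNA substrates. Compound: 11.9 µM single point. Schedule: 15 min enzyme-compound preincubation, 2 h reaction, 10 min detection, 25 °C. Signal: luciferase luminescence of residual ATP, Kinase-Glo. Evaluation: percent inhibition versus plate control medians. Controls: DMSO wells, low control.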
cAMP nonselect = nonselective cAMP signaling inhibitors, parental cells, counter-screen for MC4R biased antagonist project, cell-based, TR-FRET, U2OS, forskolin, triplicate | inhibition, % at 6.5 µM | LANCE TR-FRET | shares compounds with MC4R antagonist | 1,600 compounds, 26% hits;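 active = mean inhibition over triplicates above the low-control well mean plus 3 SD, set per campaign, cut at about 13% in these data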;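 also: signal is single emission at 671 nm which falls as cellular cAMP rises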
MC4R cAMP antag = MC4R cAMP antagonists, retest, confirmation, cell-based, TR-FRET; shares compounds with MC4R antagonist; AID 602195, 2012; MC4R-expressing cells, MTII-stimulated cAMP; 1,600 compounds, 27% hits; inhibition, % at 6.5 µM; in the data active = inhibition above about 29%
Large screens that a line does not name were inactive (follow-up assays come after a bar, where shown). A selection: hits, their analogues and other compounds. The true share with any hit is near 2.4%.

Cc1cc2nc(-c3ccccc3)c(Cc3ccccc3)n2c(C)c1Br	none (no result: MC4R ag barr, NTR1 ag, MC4R antagonist, H9c2 TAG inh)
CC(C)Cc1nc2oc3c(Cl)ncnc3c2c2c1CCCC2	MC4R antagonist 46 | cAMP nonselect 14 | MC4R cAMP antag 32
COc1ccc(-c2sc3ccc(OC)cc3c2-c2ccc(OCCN3CCOCC3)cc2)cc1	none
CC(C)(C)c1ccc(C(=O)N2CCC2(C)C(=O)Nc2cccc3ncccc23)cc1 (centres undefined)	none (no result: NTR1 ag)
CCOC(=O)c1cnc2ccccc2c1Nc1cccc(C(=O)O)c1	MC4R antagonist 39 | cAMP nonselect 13 | MC4R cAMP antag inactive
CN1CCN(C(=O)c2cc(S(=O)(=O)Nc3ccccc3F)c(Cl)cc2Cl)CC1	MC4R antagonist 34.8 | cAMP nonselect inactive | MC4R cAMP antag inactive
O=C(Nc1cccc(-c2csc(Nc3ccc(Cl)cc3)n2)c1)c1ccccc1	none
O=C(N/N=C/c1ccc([N+](=O)[O-])o1)c1cc2c(ccc3ccccc32)o1	none (no result: NTR1 ag)
CC1(C(=O)NS(=O)(=O)c2cccc(C#N)c2)CCN1C(=O)C/C=C/c1ccccc1 (centres undefined)	none (no result: NTR1 ag)
CCCc1nnc(NC(=O)c2nc(S(=O)(=O)Cc3ccc(C)cc3)ncc2Cl)s1	MC4R antagonist 52 (no result: H9c2 TAG inh) | cAMP nonselect 22 | MC4R cAMP antag 36
O=C(CSc1nc2ccc(Nc3nc(N4CCOCC4)nc(N4CCOCC4)n3)cc2s1)N1CCOCC1	none (no result: H9c2 TAG inh)
CSc1nnc(N2C(=O)C(O)=C(C(=O)c3ccc(C)o3)C2c2ccc(C)cc2)s1 (centres undefined)	MC4R antagonist active (no result: H9c2 TAG inh) | cAMP nonselect 52 | MC4R cAMP antag 88
O=C(c1ccco1)N1CCN(c2ncnc3scc(-c4ccc(Cl)cc4)c23)CC1	MC4R antagonist 30.5 (no result: NTR1 ag) | cAMP nonselect inactive | MC4R cAMP antag inactive
N#Cc1cc(C#N)c(SCC(=O)N2CC(=O)Nc3ccccc32)nc1N	none
COC(=O)c1ccc(NC(=O)Nc2ccc([N+](=O)[O-])cc2)cc1	none (no result: H9c2 TAG inh)
O=C(COC(=O)c1ccncc1)NCCCc1ccccc1	MC4R antagonist 30 (no result: H9c2 TAG inh) | cAMP nonselect inactive | MC4R cAMP antag inactive
CCOC(=O)c1cc(OC)c2cccc(CN3CCC(C)(C(=O)NCCOC)C3)c2c1 (centres undefined)	none (no result: NTR1 ag)
Cc1nc2c(sc3nc(N4CCOCC4)c4c(c32)CC(C)(C)OC4)c(-c2ccccc2)c1C(=O)O	MC4R antagonist 40 | cAMP nonselect inactive | MC4R cAMP antag inactive
Cc1cccc(-n2c(-c3ccoc3C)n[nH]c2=S)c1	MC4R antagonist 30.0 (no result: H9c2 TAG inh) | cAMP nonselect inactive | MC4R cAMP antag inactive
CCOc1ccccc1NC(=O)c1cc(C(=O)c2cc(OC)ccc2O)coc1=N	MC4R antagonist 33 (no result: H9c2 TAG inh) | cAMP nonselect inactive | MC4R cAMP antag inactive
CNC(=O)C1Cc2c(-c3ccc(Cl)cc3)ccnc2O1 (centres undefined)	none (no result: NTR1 ag)
Cc1cc2c(cc1C)-n1nnnc1C(N1CCN(C(=O)OCc3ccccc3)CC1)C(=O)N2 (centres undefined)	none (no result: MC4R ag barr, NTR1 ag, MC4R antagonist, H9c2 TAG inh)
Cc1ccc(C)c(C(=O)NCCN(C)C)c1	none
CCS(=O)(=O)c1ncc(Cl)c(C(=O)Nc2ccc(S(=O)(=O)N3CCC(C)CC3)cc2)n1	MC4R antagonist 56 (no result: H9c2 TAG inh) | cAMP nonselect inactive | MC4R cAMP antag 39
CCN(CC)C(=O)C(C)N(C#N)c1nc(Cl)nc(N(C)C)n1 (centres undefined)	MC4R antagonist 43 | cAMP nonselect inactive | MC4R cAMP antag inactive
CC(C)c1cccc(-c2csc(C(C)(O)c3ccncc3)n2)c1 (centres undefined)	none (no result: NTR1 ag)
O=C(COC(=O)c1ccccc1C(=O)c1ccc(Cl)c([N+](=O)[O-])c1)NC1CC1	MC4R antagonist 29.3 | cAMP nonselect 21.0 | MC4R cAMP antag inactive
Cc1ccc(N2CCN(C(C(=O)Nc3c(C)cccc3C)c3cc4ccccc4o3)CC2)cc1 (centres undefined)	none (no result: MC4R ag barr, NTR1 ag, MC4R antagonist, H9c2 TAG inh)
CCCCNC(=O)C1(C)CCN1C(=O)c1cc(F)ccc1C (centres undefined)	none (no result: NTR1 ag)
CCc1ccc(NC(=O)c2nc(S(=O)(=O)Cc3ccccc3)ncc2Cl)cc1	MC4R antagonist 36 (no result: H9c2 TAG inh) | cAMP nonselect inactive | MC4R cAMP antag inactive
Fc1ccc(-c2nc3ccc(Br)cn3c2Cc2ccsc2)cc1	none (no result: MC4R ag barr, NTR1 ag, MC4R antagonist, H9c2 TAG inh)
Cc1[nH]nc(S(=O)CC(=O)O)c1[N+](=O)[O-] (centres undefined)	MC4R antagonist 31 | cAMP nonselect inactive | MC4R cAMP antag inactive
O=C(Nc1nc2ccccc2[nH]1)c1ccc(Cl)c(S(=O)(=O)N2CCCC2)c1	MC4R antagonist 29.0 (no result: H9c2 TAG inh) | cAMP nonselect inactive | MC4R cAMP antag inactive
CNC(=O)COC(=O)c1ccccc1C(=O)c1ccc(Cl)c([N+](=O)[O-])c1	none (no result: NTR1 ag)
CCOc1cc2[nH]c(=O)n(CCCCCC(=O)NCc3ccco3)c(=O)c2cc1OCC	none
CC(c1ccccc1)n1c(SCC(=O)N2CC(=O)Nc3ccccc32)nc2ccccc2c1=O (centres undefined)	MC4R antagonist 33 | cAMP nonselect inactive | MC4R cAMP antag inactive
COc1ccc(CCNC(=O)c2cc(-c3cc(Cl)ccc3O)n[nH]2)cc1OC	none
CC(C)NC(=O)C1(C)CCN1CCC(=O)c1ccccc1 (centres undefined)	none (no result: NTR1 ag)
Cc1cccc(CS(=O)(=O)c2ncc(Cl)c(C(=O)NCc3ccc4c(c3)OCO4)n2)c1	MC4R antagonist 33 (no result: H9c2 TAG inh) | cAMP nonselect inactive | MC4R cAMP antag inactive
O=C(Cn1cnc2ccccc2c1=O)NCc1ccc2c(c1)OCO2	none
CC(C)CNC(=O)COC(=O)c1c2c(nc3ccccc13)/C(=C\c1cccs1)CC2	MC4R antagonist 29 (no result: NTR1 ag) | cAMP nonselect inactive | MC4R cAMP antag inactive
